This passage reports Activity, Ratio and inhibition results from ChEMBL document CHEMBL3045579, “Herbicidal activity of cineole derivatives” (2010).

What all share (format): functional
Experiment [1] relates to Lolium rigidum. Briefly: Pre-emergence herbicidal activity against Lolium rigidum seeds assessed as root length at 0.1 mol/l at 25 degC after 72 hr by laboratory-based agar medium bioassay relative to control. The essentials:
(§1)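 Solutions tested at 1 to 1 × 10^-4 mol L^-1. 10 seeds/dish, 5 randomized replicate dishes angled ~70°. Incubated 72 h at 25 °C in light. Solvent and no-solvent controls. Germination, root length and shoot length recorded.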

Experiment [2] deals with Radish. The experiment is described as follows: Pre-emergence herbicidal activity against Raphanus sativus var.Long scarlet (radish) seeds assessed as concentration required to suppress root growth at 25 degC after 72 hr by laboratory-based agar medium bioassay.
For experiment [3], the system named is Lolium rigidum. The experiment is described as follows: Pre-emergence herbicidal activity against Lolium rigidum seeds assessed as seed germination at 0.1 mol/l at 25 degC after 72 hr by laboratory-based agar medium bioassay relative to 1,8-Cineole. Summed up:
(§2)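 Agar-plate assay as above: compound in organic solvent evaporated onto Ca/B water agar, 10 seeds × 5 dishes, 72 h at 25 °C in light. Germination, root length or shoot length at 0.1 mol L^-1 expressed relative to 1,8-cineole.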

The test system of experiment [4] is Radish. The experiment is described as follows: Pre-emergence herbicidal activity against Raphanus sativus var.Long scarlet (radish) seeds assessed as concentration required to suppress shoot growth at 25 degC after 72 hr by laboratory-based agar medium bioassay.
The subject of experiment [5] is Radish. The experiment is described as follows: Pre-emergence herbicidal activity against Raphanus sativus var.Long scarlet (radish) seeds assessed as root length at 0.1 mol/l at 25 degC after 72 hr by laboratory-based agar medium bioassay relative to 1,8-Cineole. Summed up: as §2
The subject of experiment [6] is Lolium rigidum. Briefly: Pre-emergence herbicidal activity against Lolium rigidum seeds assessed as shoot length at 0.1 mol/l at 25 degC after 72 hr by laboratory-based agar medium bioassay relative to 1,8-Cineole. Summed up:
as §2

Experiment [7] deals with Lolium rigidum. The experiment is described as follows: Pre-emergence herbicidal activity against Lolium rigidum seeds assessed as concentration required to suppress root growth at 25 degC after 72 hr by laboratory-based agar medium bioassay.
Experiment [8] concerns Lolium rigidum. Briefly: Pre-emergence herbicidal activity against Lolium rigidum seeds assessed as root length at 0.1 mol/l at 25 degC after 72 hr by laboratory-based agar medium bioassay relative to 1,8-Cineole. Summed up:
as §2

For experiment [9], the system named is Lolium rigidum. Briefly: Pre-emergence herbicidal activity against Lolium rigidum seeds assessed as concentration required to suppress shoot growth at 25 degC after 72 hr by laboratory-based agar medium bioassay.
The subject of experiment [10] is Radish. Briefly: Pre-emergence herbicidal activity against Raphanus sativus var.Long scarlet (radish) seeds assessed as shoot length at 0.1 mol/l at 25 degC after 72 hr by laboratory-based agar medium bioassay relative to control. Summed up:
as §1

Experiment [11] has as its system Lolium rigidum. Briefly: Pre-emergence herbicidal activity against Lolium rigidum seeds assessed as shoot length at 0.1 mol/l at 25 degC after 72 hr by laboratory-based agar medium bioassay relative to control. Summed up: as §1
Experiment [12] deals with Lolium rigidum. Briefly: Pre-emergence herbicidal activity against Lolium rigidum seeds assessed as seed germination at 0.1 mol/l at 25 degC after 72 hr by laboratory-based agar medium bioassay relative to control. Summed up: as §1
In experiment [13] the test system is Radish. The experiment is described as follows: Pre-emergence herbicidal activity against Raphanus sativus var.Long scarlet (radish) seeds assessed as shoot length at 0.1 mol/l at 25 degC after 72 hr by laboratory-based agar medium bioassay relative to 1,8-Cineole. The essentials:
as §2

Experiment [14] relates to Radish. Briefly: Pre-emergence herbicidal activity against Raphanus sativus var.Long scarlet (radish) seeds assessed as root length at 0.1 mol/l at 25 degC after 72 hr by laboratory-based agar medium bioassay relative to control. The essentials:
as §1

For experiment [15], the system named is Radish. The experiment is described as follows: Pre-emergence herbicidal activity against Raphanus sativus var.Long scarlet (radish) seeds assessed as seed germination at 0.1 mol/l at 25 degC after 72 hr by laboratory-based agar medium bioassay relative to control. The essentials: as §1
Experiment [16] relates to Radish. Briefly: Pre-emergence herbicidal activity against Raphanus sativus var.Long scarlet (radish) seeds assessed as seed germination at 0.1 mol/l at 25 degC after 72 hr by laboratory-based agar medium bioassay relative to 1,8-Cineole. Summed up: as §2
Experiment [17] deals with Radish. Briefly: Pre-emergence herbicidal activity against Raphanus sativus var.Long scarlet (radish) seeds assessed as concentration required to suppress seed germination at 25 degC after 72 hr by laboratory-based agar medium bioassay.
The test system of experiment [18] is Lolium rigidum. The experiment is described as follows: Pre-emergence herbicidal activity against Lolium rigidum seeds assessed as concentration required to suppress seed germination at 25 degC after 72 hr by laboratory-based agar medium bioassay.

Molecules are shown by their SMILES. Activity calls are given as the source filed them. The rule behind the calls is not given here.

As for `CC(C)[C@]12CC[C@@](C)(O1)[C@H](O)C2` (racemic) [2-Exo-hydroxy-1,4-cineole], the Activity is 6.1% in [1]; 0.1 mol/L in experiment [2]; 0.1 mol/L in [4]; 0.01 mol/L in [7]; 0.1 mol/L in [9]; 41.7% in [10]. In addition, the Activity stood at 23.1% in experiment [11]; 21.7% in [12]; 9.9% in experiment [14]; 2.6% in [15]; 0.1 mol/L in experiment [17]; 0.1 mol/L in experiment [18]. The Ratio in experiment [3] came out at 1.4; in experiment [5] it was 3.7; in [6], 1.2; in experiment [8], 3.7; in experiment [13] it was 1.6; in [16] it was 13.1.

With `CC(=O)O[C@@H]1C[C@@]2(C(C)C)CC[C@@]1(C)O2` (racemic) [2-exo-acetoxy-1,4-cineole], the Activity in experiment [1] was found to be 0%; in experiment [2], 0.01 mol/L; in experiment [4], 0.01 mol/L; in experiment [7] it was 0.01 mol/L; in [9], 0.01 mol/L; in experiment [10], 0%. Moreover, the Activity in [11] is listed as 0%; in experiment [12] it was 0%; in [14], 2.7%; in experiment [15] it was 4.5%; in experiment [17], 0.01 mol/L; in experiment [18] it was 0.1 mol/L. In addition, the inhibition result in experiment [3], in [6], in [8] and in experiment [13] was “Active” in each case. In addition, the values for the Ratio in experiment [5] and in experiment [16] were 3.5 and 7.5, respectively.

With `CCCC(=O)O[C@@H]1C[C@@]2(C(C)C)CC[C@@]1(C)O2` (racemic) [2-exo-butoxy-1,4-cineole], the inhibition entry in experiment [5], in experiment [13] and in [16] was “Active” each time.

Regarding `CC(C)[C@]12CC[C@@](C)(O1)[C@H](OC(=O)CC(C)(C)C)C2` (racemic) [2-exo-t-butylacetoxy-1,4-cineole], the Activity is 0.01 mol/L in experiment [2]; 0.01 mol/L in [4]; 0.01 mol/L in experiment [7]; 0.1 mol/L in experiment [9]; 71.2% in experiment [10]; 55.8% in experiment [14]. Besides, the Activity is listed as 42.9% in experiment [15], 0.1 mol/L in experiment [17] and 0.1 mol/L in [18]. The figures for the Ratio in experiment [5], in [13] and in experiment [16] were 0.7, 0.9 and 0.8, respectively.

Consider `CC(=O)O[C@H]1C[C@@]2(C)CC[C@H]1C(C)(C)O2` (racemic) [3-Exo-acetoxy-1,8-cineole], for which the Activity in [1] is on record as 7.6%; in [2], 0.01 mol/L; in experiment [4], 1 mol/L; in [7] it was 0.1 mol/L; in [9], 0.1 mol/L; in experiment [10], 64.3%. Besides, the Activity in experiment [11] worked out at 21.3%; in [12], 34.1%; in experiment [14] it was 29.2%; in experiment [15] it was 18.9%; in [17], 0.01 mol/L; in experiment [18], 0.1 mol/L. The Ratio in experiment [3] was found to be 0.9; in [5], 1.3; in experiment [6], 1.3; in experiment [8] it was 2.9; in [13], 1; in experiment [16], 1.8.
